Key:
Type in all cases: functional
[1] = test system: Mycobacterium tuberculosis; assay: Antitubercular activity against Mycobacterium tuberculosis Spec.192 assessed as inhibition of microbial growth incubated for 1 week by MABA method; settings: Mycobacterium tuberculosis, 192, 168 h; time 1 weeks
Outline: (§1)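 Microplate Alamar Blue assay in Middlebrook 7H9 broth with 10% OADC. Inoculum from fresh LJ culture was adjusted to McFarland 1 and diluted 1:20. DMSO stocks were two-fold serially diluted to final 0.125–512 µg/ml, with growth and sterile controls. Plates ran 1 week at 37 °C, then Alamar blue was added for 24 h. MIC is the lowest concentration preventing the blue-to-pink change.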

[2] = test system: Mycobacterium tuberculosis; assay: Potentiation of rifampicin-induced antimycobacterial activity against Mycobacterium tuberculosis H37Rv ATCC 25618 assessed as fold decrease in rifampicin MIC at 1/2X MIC incubated for 14 days in presence of rifampicin by MABA method; settings: time 14 day
Outline: (§2)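 Combination assay in Middlebrook 7H9 broth with 10% OADC. The reference drug (INH, RMP, SM or EMB) was varied from 1 to 1/32 of its MIC, and the test derivative was fixed at 1/2 its own MIC. Single-agent MICs were determined first by MABA. Inoculum was 1 McFarland, with 14 days of incubation at 37 °C. The endpoint was the lowest reference-drug concentration that inhibited growth.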

[3] = test system: Mycobacterium tuberculosis; assay: Potentiation of ethambutol-induced antimycobacterial activity against Mycobacterium tuberculosis H37Rv ATCC 25618 assessed as fold decrease in ethambutol MIC at 1/2X MIC incubated for 14 days in presence of ethambutol by MABA method; settings: time 14 day; outline: as §2
[4] = test system: Mycobacterium tuberculosis; assay: Potentiation of rifampicin-induced antimycobacterial activity against Mycobacterium tuberculosis Spec.192 assessed as fold decrease in rifampicin MIC at 1/2X MIC incubated for 14 days in presence of rifampicin by MABA method; settings: time 14 day; outline: as §2
[5] = test system: Mycobacterium tuberculosis; assay: Potentiation of ethambutol-induced antimycobacterial activity against Mycobacterium tuberculosis Spec.192 assessed as fold decrease in ethambutol MIC at 1/2X MIC incubated for 14 days in presence of ethambutol by MABA method; settings: time 14 day; outline: as §2
[6] = test system: Mycobacterium tuberculosis; assay: Antitubercular activity against Mycobacterium tuberculosis H37Rv ATCC 25618 assessed as fractional inhibitory concentration index incubated for 14 days in presence of 1/2 x MIC ethambutol by MABA method; settings: time 14 day
Outline: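 Interaction analysis in Middlebrook 7H9 with 10% OADC. Combination MICs came from mixing the derivative (1 to 1/32 MIC) with the reference drug at 1/2 MIC, and the reverse, after 14 days at 37 °C with McFarland 1 inoculum. FICI was calculated from the combination MIC values and the MICs alone.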

[7] = test system: Mycobacterium tuberculosis; assay: Antitubercular activity against Mycobacterium tuberculosis H37Rv ATCC 25618 assessed as reduction in bacterial growth incubated for 14 days in presence of 1/2 x MIC ethambutol by MABA method; settings: H37Rv ATCC 25618, 336 h, time 14 day
Outline: (§3)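 Checkerboard-type combination in Middlebrook 7H9 with 10% OADC. The test derivative at 1 to 1/32 of its MIC alone was mixed with the reference drug fixed at 1/2 its MIC. 4 ml samples were inoculated with McFarland 1 suspension and incubated 14 days at 37 °C. MIC is the lowest derivative concentration in combination that inhibited growth in liquid medium.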

[8] = test system: Mycobacterium tuberculosis; assay: Antitubercular activity against Mycobacterium tuberculosis H37Rv ATCC 25618 assessed as inhibition of microbial growth incubated for 1 week by MABA method; settings: H37Rv ATCC 25618, 168 h, time 1 weeks; outline: as §1
[9] = test system: Mycobacterium tuberculosis; assay: Antitubercular activity against Mycobacterium tuberculosis H37Rv ATCC 25618 assessed as rifampicin MIC incubated for 14 days in presence of rifampicin by MABA method; settings: H37Rv ATCC 25618, 336 h, time 14 day
Outline: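 In Middlebrook 7H9 with 10% OADC, the reference drug (INH, RMP, SM or EMB) at 1 to 1/32 of its MIC alone was mixed with the test derivative fixed at 1/2 its MIC. 4 ml samples were inoculated with McFarland 1 suspension and incubated 14 days at 37 °C. MIC is the lowest drug concentration in combination that inhibited growth.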

[10] = test system: Staphylococcus epidermidis; assay: Antibacterial activity against Staphylococcus epidermidis ATCC 1457 assessed as bacterial growth inhibition measured after 18 hrs by two-fold serial microdilution method
Outline: (§4)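 Two-fold serial broth microdilution in MH II medium following modified CLSI procedures. Compounds were dissolved in DMSO and diluted in medium to at most 1% solvent, tested from 0.03125 to 512 μg/ml. Final inoculum 10^6 CFU/ml. MIC was taken as the lowest concentration with no visible growth after 18 h at 35 °C.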

[11] = test system: Mycobacterium tuberculosis; assay: Antitubercular activity against Mycobacterium tuberculosis H37Rv ATCC 25618 assessed as reduction in bacterial growth incubated for 14 days in presence of 1/2 x MIC streptomycin by MABA method; settings: H37Rv ATCC 25618, 336 h, time 14 day; outline: as §3
Pseudomonas aeruginosa [12] = assay: Antibacterial activity against Pseudomonas aeruginosa PAO1 assessed as bacterial growth inhibition measured after 18 hrs by two-fold serial microdilution method; outline: as §4
Proteus vulgaris = assay: Antibacterial activity against Proteus vulgaris NCTC 4635 assessed as bacterial growth inhibition measured after 18 hrs by two-fold serial microdilution method; outline: as §4
Pseudomonas aeruginosa [13] = assay: Antibacterial activity against Pseudomonas aeruginosa NCTC 6749 assessed as bacterial growth inhibition measured after 18 hrs by two-fold serial microdilution method; outline: as §4

COc1ccc(-n2nnnc2Nc2cccc(Br)c2)cc1
MIC [1]: 2 µg/mL
fold change (FC) [2]: 2
fold change (FC) [3]: 2
fold change (FC) [4]: 2
fold change (FC) [5]: 2
fractional inhibitory concentration index (FICI) [6]: 0.75
MIC [7]: 0.5 µg/mL
MIC [8]: 2 µg/mL
MIC [9]: 0.25 µg/mL
MIC [10]: > 256 µg/mL
MIC [11]: 0.5 µg/mL
MIC (Pseudomonas aeruginosa [12]): > 256 µg/mL
MIC (Proteus vulgaris): > 256 µg/mL
MIC (Pseudomonas aeruginosa [13]): > 256 µg/mL

COc1ccc(-n2nnnc2Nc2ccc(Br)cc2)cc1
MIC [1]: 2 µg/mL
fractional inhibitory concentration index (FICI) [6]: 0.625
MIC [7]: 0.25 µg/mL
MIC [8]: 2 µg/mL
MIC [9]: 0.25 µg/mL
MIC [10]: > 256 µg/mL
MIC [11]: 0.25 µg/mL
MIC (Pseudomonas aeruginosa [12]): > 256 µg/mL
MIC (Proteus vulgaris): > 256 µg/mL
MIC (Pseudomonas aeruginosa [13]): > 256 µg/mL
